Experimental data from ChEMBL document CHEMBL4396973, “Design and development of a series of borocycles as selective, covalent kallikrein 5 inhibitors” (Bioorg Med Chem Lett, 2019).
Structures can show the parent of a compound that is named as a salt.

Columns and labels:
Kallikrein-5 [1] = molecular target: T1, Kallikrein-5 (Homo sapiens, UniProt Q9Y337); experiment: Inhibition of human recombinant 6His-Q-FLAG-tagged KLK5 expressed in baculovirus infected Sf9 insect cells using (Tos-Gly-Pro-Arg)2[R110].2TFA as substrate measured at 30 secs interval for 5 mins by FLINT assay
T1 sequence (Q9Y337 whole entry): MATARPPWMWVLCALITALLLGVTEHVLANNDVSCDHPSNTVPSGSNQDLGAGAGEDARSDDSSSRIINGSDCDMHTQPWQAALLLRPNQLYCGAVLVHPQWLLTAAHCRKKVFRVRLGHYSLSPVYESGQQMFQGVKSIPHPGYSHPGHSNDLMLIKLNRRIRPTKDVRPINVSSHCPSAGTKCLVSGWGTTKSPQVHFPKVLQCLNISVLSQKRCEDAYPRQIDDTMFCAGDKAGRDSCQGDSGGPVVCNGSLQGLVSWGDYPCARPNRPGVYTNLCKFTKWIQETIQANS
Method in brief: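 Standard KLK5 assay format. Its theoretical tight-binding limit corresponds to pIC50 8.4.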

Kallikrein-1 [2] = molecular target: T2, Kallikrein-1 (Homo sapiens, UniProt P06870); experiment: Inhibition of human recombinant N-terminal His-tagged and enterokinase cleavage site-fused KLK1 (19 to 262 residues) expressed in baculovirus infected Sf9 insect cells using R110 labelled GSK3162232A as substrate measured at 30 secs interval for 5 mins by FLINT assay
[3] = Dissociation constant, borocycle pKa of the compound; type: physicochemical
Kallikrein-1 [4] = molecular target: T2, Kallikrein-1; experiment: Inhibition of human recombinant N-terminal His-tagged and enterokinase cleavage site-fused KLK1 (19 to 262 residues) expressed in baculovirus infected Sf9 insect cells at 10 uM using R110 labelled GSK3162232A as substrate measured at 30 secs interval for 5 mins by FLINT assay relative to control
Coagulation factor X = Coagulation factor X (Homo sapiens, UniProt P00742); experiment: Inhibition of recombinant human C-terminal 10-His-tagged factor Xa (L24 to K488 residues) expressed in baculovirus infected Sf21 insect cells using Mca-RPKPVE-Nval-WRK(Dnp)-NH2 as substrate incubated for 40 mins by FLINT assay
Plasma kallikrein = Plasma kallikrein (Homo sapiens, UniProt P03952); experiment: Inhibition of human C-terminal 6-His-tagged KLKB1 (G20-A638 residues) expressed in mouse NS0 cells using PFR-AMC as substrate incubated for 40 mins by FLINT assay
Kallikrein-7 = Kallikrein-7 (Homo sapiens, UniProt P49862); experiment: Inhibition of recombinant human C-terminal 10-His-tagged KLK7 (Glu23 to His252 residues) expressed in mouse NS0 cells using 5-FAM-E-A-L-Y-L-V-S-G-C(5-TAMRA) as substrate incubated for 40 mins by FLINT assay
Kallikrein-8 = molecular target: T3, Kallikrein-8 (Homo sapiens, UniProt O60259); experiment: Inhibition of recombinant human C-terminal 10-His-tagged KLK8 (Gln29 to Gly260 residues) expressed in mouse NS0 cells using BOC-VPR-AMC as substrate incubated for 40 mins by FLINT assay
T3 sequence (O60259 whole entry): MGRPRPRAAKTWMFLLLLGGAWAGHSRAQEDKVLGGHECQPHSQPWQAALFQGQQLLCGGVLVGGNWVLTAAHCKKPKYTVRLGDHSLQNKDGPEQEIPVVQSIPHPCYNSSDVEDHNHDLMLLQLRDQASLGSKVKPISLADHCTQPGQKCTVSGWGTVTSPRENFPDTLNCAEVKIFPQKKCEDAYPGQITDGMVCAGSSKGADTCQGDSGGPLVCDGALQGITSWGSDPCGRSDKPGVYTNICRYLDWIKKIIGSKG

Kallikrein-14 = molecular target: T4, Kallikrein-14 (Homo sapiens, UniProt Q9P0G3); experiment: Inhibition of recombinant human C-terminal 10-His-tagged KLK14 (Q19 to M248 residues) expressed in mouse NS0 cells using BOC-VPR-AMC as substrate incubated for 40 mins by FLINT assay
T4 sequence (Q9P0G3 whole entry): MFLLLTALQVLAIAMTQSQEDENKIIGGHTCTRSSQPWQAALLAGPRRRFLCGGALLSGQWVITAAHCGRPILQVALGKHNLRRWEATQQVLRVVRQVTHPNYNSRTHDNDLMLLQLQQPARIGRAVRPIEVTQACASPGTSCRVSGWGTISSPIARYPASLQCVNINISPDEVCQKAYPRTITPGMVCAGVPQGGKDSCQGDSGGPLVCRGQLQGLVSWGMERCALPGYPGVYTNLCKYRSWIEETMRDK

[5] = molecular target: T5, Suppressor of tumorigenicity 14 protein (Homo sapiens, UniProt Q9Y5Y6); experiment: Inhibition of recombinant human N-terminal Met and 6-His-tagged matriptase (G596 to V855 residues) expressed in Escherichia coli using Boc-QAR-AMC as substrate incubated for 40 mins by FLINT assay
T5 sequence (Q9Y5Y6 whole entry): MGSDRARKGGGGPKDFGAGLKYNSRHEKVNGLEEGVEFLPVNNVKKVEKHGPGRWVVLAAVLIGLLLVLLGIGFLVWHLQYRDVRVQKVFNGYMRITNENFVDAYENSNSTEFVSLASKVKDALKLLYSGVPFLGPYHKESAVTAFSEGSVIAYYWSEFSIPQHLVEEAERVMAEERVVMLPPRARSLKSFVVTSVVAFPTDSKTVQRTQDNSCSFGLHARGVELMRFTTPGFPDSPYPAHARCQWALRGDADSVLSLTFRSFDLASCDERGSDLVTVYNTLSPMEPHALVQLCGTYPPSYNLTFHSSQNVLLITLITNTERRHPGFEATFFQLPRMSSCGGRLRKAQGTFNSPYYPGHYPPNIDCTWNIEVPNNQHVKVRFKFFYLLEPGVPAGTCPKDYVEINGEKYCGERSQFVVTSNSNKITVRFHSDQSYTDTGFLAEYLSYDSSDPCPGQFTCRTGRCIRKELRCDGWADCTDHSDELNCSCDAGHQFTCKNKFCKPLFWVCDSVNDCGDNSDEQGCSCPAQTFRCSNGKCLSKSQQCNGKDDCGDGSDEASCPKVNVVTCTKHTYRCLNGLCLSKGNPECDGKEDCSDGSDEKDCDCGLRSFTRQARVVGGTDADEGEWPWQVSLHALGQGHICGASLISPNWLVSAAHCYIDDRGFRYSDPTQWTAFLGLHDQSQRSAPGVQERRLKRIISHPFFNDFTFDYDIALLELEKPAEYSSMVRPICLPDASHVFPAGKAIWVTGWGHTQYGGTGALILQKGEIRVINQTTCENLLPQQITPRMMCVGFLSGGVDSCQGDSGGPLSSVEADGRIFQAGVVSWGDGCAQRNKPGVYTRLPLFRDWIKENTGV

Prothrombin = Prothrombin (Homo sapiens, UniProt P00734); experiment: Inhibition of human recombinant C-terminal 10-His-tagged thrombin (M1 to E622 residues) expressed in mouse NS0 cells using BOC-VPR-AMC as substrate incubated for 40 mins by FLINT assay
Neutrophil elastase = molecular target: T6, Neutrophil elastase (Homo sapiens, UniProt P08246); experiment: Inhibition of human neutrophil elastase using MeOSuc-AAPV-AMC as substrate incubated for 40 mins by FLINT assay
T6 sequence (P08246 whole entry): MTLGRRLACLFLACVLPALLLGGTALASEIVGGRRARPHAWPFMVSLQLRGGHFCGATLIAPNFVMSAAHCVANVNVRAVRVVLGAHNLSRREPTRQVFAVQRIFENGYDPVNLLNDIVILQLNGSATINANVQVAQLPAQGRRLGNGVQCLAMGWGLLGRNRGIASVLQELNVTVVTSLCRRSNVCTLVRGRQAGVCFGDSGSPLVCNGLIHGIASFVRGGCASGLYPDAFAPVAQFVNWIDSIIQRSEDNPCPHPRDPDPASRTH

[6] = molecular target: Urokinase-type plasminogen activator (Homo sapiens, UniProt P00749); experiment: Inhibition of recombinant human C-terminal 10-His-tagged urokinase (M1 to L431 residues) expressed in mouse NS0 cells using Z-GGR-AMC as substrate incubated for 40 mins by FLINT assay
Kallikrein-5 [7] = molecular target: T1, Kallikrein-5; experiment: Inhibition of human recombinant 6His-Q-FLAG-tagged KLK5 expressed in baculovirus infected Sf9 insect cells using (Tos-Gly-Pro-Arg)2[R110].2TFA as substrate measured at 30 secs interval for 5 mins using 1 x 10'10M enzyme by FLINT assay
Homo sapiens [8] = species: Homo sapiens; experiment: Selectivity ratio of IC50 for human C-terminal 6-His-tagged KLKB1 (G20 to A638 residues) expressed in mouse NS0 cells to IC50 for human recombinant 6His-Q-FLAG-tagged KLK5 expressed in baculovirus infected Sf9 insect cells
Homo sapiens [9] = species: Homo sapiens; experiment: Selectivity ratio of IC50 for human recombinant N-terminal His-tagged and enterokinase cleavage site-fused KLK1 (19 to 262 residues) expressed in baculovirus infected Sf9 insect cells to IC50 for human recombinant 6His-Q-FLAG-tagged KLK5 expressed in baculovirus infected Sf9 insect cells
Kallikrein-5 [10] = molecular target: T1, Kallikrein-5; experiment: Inhibition of human recombinant 6His-Q-FLAG-tagged KLK5 expressed in baculovirus infected Sf9 insect cells using rhodamine-labelled tripeptide as substrate measured at 30 secs interval for 5 mins by FLINT assay

Row | SMILES | IC50 (Kallikrein-5 [1]) [µM] | IC50 (Kallikrein-1 [2]) [µM] | pKa [3] | inhibition (Kallikrein-1 [4]) [%] | IC50 (Coagulation factor X) [µM] | IC50 (Plasma kallikrein) [µM] | IC50 (Kallikrein-7) [µM] | IC50 (Kallikrein-8) [µM] | IC50 (Kallikrein-14) [µM] | IC50 [5] [µM] | IC50 (Prothrombin) [µM] | IC50 (Neutrophil elastase) [µM] | IC50 [6] [µM] | IC50 (Kallikrein-5 [7]) [µM] | Ratio IC50 (Homo sapiens [8]) | Ratio IC50 (Homo sapiens [9]) | IC50 (Kallikrein-5 [10]) [µM]
1 | N=C(N)c1ccc(CC2OB(O)c3cc(C(F)(F)F)ccc32)cc1OCc1cccnc1 (racemic) | 0.0126 | > 10 | 4.51 | 24 | 31.6 | 0.2 | > 100 | 2 | 12.6 | 31.6 | 20 | > 100 | > 100 | 0.00251 | 10 |  | 
2 | Cc1ccc2c(c1)C(Cc1ccc(C(=N)N)c(OCc3cccnc3)c1)OB2O (racemic) | 0.02 | > 10 | 4.73 | 10 | 31.6 | 0.794 | > 100 | 10 | 25.1 | 25.1 | 6.31 | 25.1 | > 100 | 0.00794 | 10 |  | 
3 | N=C(N)c1ccc(CC2OB(O)c3ccc(F)cc32)cc1OCc1cccnc1 (racemic) | 0.0158 | > 10 | 4.66 | 10 | 63.1 | 0.794 | > 100 | 12.6 | 31.6 | 39.8 | 15.8 | 100 | > 100 | 0.01 | 10 |  | 
4 | N=C(N)c1ccc(C2Cc3ccccc3B(O)O2)cc1 (racemic) | 0.0794 | 10 |  |  |  |  |  |  |  |  |  |  |  |  |  | 30 to 100 | 
5 | N=C(N)c1ccccc1 [BENZAMIDINE HYDROCHLORIDE] |  |  |  |  |  |  |  |  |  |  |  |  |  |  |  |  | 501
